Consider six compounds from ChEMBL document CHEMBL3091284, “Hygrocins C-G, cytotoxic naphthoquinone ansamycins from gdmAI-disrupted Streptomyces sp. LZ35” (J Nat Prod, 2013).

SMILES strings stand for the structures. The source made the active and inactive calls. The calls are words filed in the database; no cut-off is given here.

What all share (type): functional, cell-based
The test system of experiment [1] is PC-3. The experiment can be described thus: Cytotoxicity against human PC3 cells by MTT assay. In short, it runs like this: (§1)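 MTT viability/proliferation assay on human cancer lines (breast MDA-MB-431, prostate PC3, alveolar basal epithelial A549, colorectal SW620, hepatocellular HepG2). Compounds tested up to a maximum of 10 μM, with activity judged relative to control and IC50 derived. Cisplatin at 5 μg/mL served as positive control.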
In general terms: Formazan colour is commonly taken as a measure of viable cells.

Experiment [2] is described as follows: Cytotoxicity against human MDA-MB-431 cells by MTT assay. In short, it runs like this: as §1
In a further experiment the test system is SW-620. The experiment can be described thus: Cytotoxicity against human SW620 cells assessed as growth inhibition up to 10 uM by MTT assay. In short, it runs like this: as §1
In another experiment the test system is HepG2. In words: Cytotoxicity against human HepG2 cells assessed as growth inhibition up to 10 uM by MTT assay. In short, it runs like this: as §1
For experiment [3], the system named is PC-3. The experiment can be described thus: Cytotoxicity against human PC3 cells assessed as growth inhibition up to 10 uM by MTT assay. In short, it runs like this:
as §1

The species entered for the next experiment is Homo sapiens. The experiment can be described thus: Cytotoxicity against human MDA-MB-431 cells assessed as growth inhibition up to 10 uM by MTT assay. In short, it runs like this: as §1
The next experiment deals with A549. The experiment can be described thus: Cytotoxicity against human A549 cells assessed as growth inhibition up to 10 uM by MTT assay. In short, it runs like this:
as §1

With `CC[C@@H]1/C=C/[C@H](O)[C@H](C)OC(=O)/C(C)=C\[C@H]2C(=O)NC3=CC(=O)c4c(cc(C)c(O)c4C(=O)CC1)[C@@]32O`, the concentration for half-maximal inhibition (IC50) with PC-3 [1] turned out to be 1.9 µM; in experiment [2], 0.5 µM.
With `CC[C@@H]1/C=C/[C@H](C(C)O)OC(=O)/C(C)=C\[C@H]2C(=O)NC3=CC(=O)c4c(cc(C)c(O)c4C(=O)CC1)[C@@]32O` (stereo partly specified), the figures for the IC50 (in the experiment with PC-3 [1]; in experiment [2]) were 4.5 µM and 3.3 µM, respectively.
As for `CCC1/C=C/[C@H](O)[C@H](C)OC(=O)[C@@]2(C)C=CC(=O)NC3=C2C(=O)c2c(cc(C)c(O)c2C(=O)CC1)C3=O` (stereo partly specified), the “growth inhibition (GI)” value with SW-620, with HepG2, with PC-3 [3], in the experiment filed under Homo sapiens and in the experiment on A549 was “inactive” each time.
In the case of `CC[C@@H]1/C=C/[C@H](O)[C@H](C)OC(=O)/C(C)=C/[C@@H]2C(=O)NC3=CC(=O)c4c(cc(C)c(O)c4C(=O)CC1)[C@@]32O`, the “growth inhibition (GI)” value with SW-620, in the experiment on HepG2, in the experiment on PC-3 [3], in the experiment listed under Homo sapiens and in the experiment on A549 was “inactive” each time.
As to `CC[C@@H]1/C=C/[C@H](O)[C@H](C)OC(=O)/C(C)=C\[C@@H]2C(=O)NC3=CC(=O)c4c(cc(C)c(O)c4C(=O)CC1)[C@@]32O`, the figures for the IC50 (in the experiment on PC-3 [1]; in experiment [2]) were 5 µM and 3 µM, respectively.
Regarding `CCC1/C=C/[C@H](C(C)O)OC(=O)[C@@]2(C)C=CC(=O)NC3=C2C(=O)c2c(cc(C)c(O)c2C(=O)CC1)C3=O` (stereo partly specified), the “growth inhibition (GI)” value with SW-620, with HepG2, with PC-3 [3], in the experiment listed under Homo sapiens and in the experiment with A549 was “inactive” in each case.

Broadly, the IC50 is the concentration needed to halve the response being measured. A high value points to lower potency.
